Assay results as given in ChEMBL document CHEMBL1134906, “Arylpiperazine substituted heterocycles as selective alpha(1a) adrenergic antagonists” (Bioorg Med Chem Lett, 2002).

Legend:
[1] = biological target: T1, Alpha-1B adrenergic receptor (Homo sapiens, UniProt P35368); experiment: Displacement of [125I]-HEAT from human Alpha-1B adrenergic receptor
T1 sequence (P35368 whole entry): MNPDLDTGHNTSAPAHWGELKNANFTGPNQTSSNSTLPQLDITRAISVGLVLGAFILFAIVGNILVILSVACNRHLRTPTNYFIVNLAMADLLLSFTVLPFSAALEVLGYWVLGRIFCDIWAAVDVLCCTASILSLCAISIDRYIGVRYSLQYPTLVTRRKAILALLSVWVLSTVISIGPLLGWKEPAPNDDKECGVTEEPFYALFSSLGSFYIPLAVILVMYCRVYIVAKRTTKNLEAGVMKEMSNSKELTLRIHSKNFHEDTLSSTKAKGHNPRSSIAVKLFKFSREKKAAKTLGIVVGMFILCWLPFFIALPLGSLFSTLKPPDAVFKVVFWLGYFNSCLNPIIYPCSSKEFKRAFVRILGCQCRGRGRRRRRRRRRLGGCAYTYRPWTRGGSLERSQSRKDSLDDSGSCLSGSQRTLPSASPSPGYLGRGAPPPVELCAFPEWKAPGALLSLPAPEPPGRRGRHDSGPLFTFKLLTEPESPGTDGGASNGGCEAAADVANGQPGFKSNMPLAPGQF
Procedure, shortened: (§1)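 Radioligand competition binding against 125I-HEAT ((±)-β-([125I]-3-iodo-4-hydroxyphenyl)ethylaminomethyl-tetralone), with COS cells as the receptor source. Ki values are derived from displacement and reported as means of three experiments.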

[2] = biological target: T2, Alpha-1D adrenergic receptor (Homo sapiens, UniProt P25100); experiment: Displacement of [125I]HEAT from human Alpha-1D adrenergic receptor; procedure, shortened: as §1
T2 sequence (P25100 whole entry): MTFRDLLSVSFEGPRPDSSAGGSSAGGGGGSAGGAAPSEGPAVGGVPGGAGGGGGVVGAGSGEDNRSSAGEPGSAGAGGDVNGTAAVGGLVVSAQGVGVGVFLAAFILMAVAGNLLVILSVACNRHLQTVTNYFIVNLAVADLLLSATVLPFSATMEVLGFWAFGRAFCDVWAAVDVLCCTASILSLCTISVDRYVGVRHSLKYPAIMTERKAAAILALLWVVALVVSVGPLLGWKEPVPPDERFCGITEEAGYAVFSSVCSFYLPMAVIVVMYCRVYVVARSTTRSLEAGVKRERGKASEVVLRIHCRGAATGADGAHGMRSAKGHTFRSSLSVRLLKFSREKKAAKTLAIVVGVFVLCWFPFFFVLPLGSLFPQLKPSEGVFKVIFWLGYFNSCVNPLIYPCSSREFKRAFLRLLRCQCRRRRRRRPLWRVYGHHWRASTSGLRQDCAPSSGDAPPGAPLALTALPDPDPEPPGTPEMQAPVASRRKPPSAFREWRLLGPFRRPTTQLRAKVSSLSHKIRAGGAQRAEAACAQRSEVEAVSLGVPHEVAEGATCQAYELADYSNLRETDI

[3] = biological target: Adrenergic receptors; alpha-1 A & B (Homo sapiens) (UniProt P35348+P35368); experiment: Relative binding affinity for alpha-1b and alpha-1a adrenergic receptors; assay type: protein assay
[4] = biological target: Alpha adrenergic receptor (1a and 1d) (Homo sapiens) (UniProt P35348+P25100); experiment: Relative binding affinity for alpha-1d and Alpha-1A adrenergic receptors; assay type: protein assay
[5] = biological target: T3, Alpha-1A adrenergic receptor (Homo sapiens, UniProt P35348); experiment: Displacement of [125I]HEAT from human Alpha-1A adrenergic receptor; procedure, shortened: as §1
T3 sequence (P35348 whole entry): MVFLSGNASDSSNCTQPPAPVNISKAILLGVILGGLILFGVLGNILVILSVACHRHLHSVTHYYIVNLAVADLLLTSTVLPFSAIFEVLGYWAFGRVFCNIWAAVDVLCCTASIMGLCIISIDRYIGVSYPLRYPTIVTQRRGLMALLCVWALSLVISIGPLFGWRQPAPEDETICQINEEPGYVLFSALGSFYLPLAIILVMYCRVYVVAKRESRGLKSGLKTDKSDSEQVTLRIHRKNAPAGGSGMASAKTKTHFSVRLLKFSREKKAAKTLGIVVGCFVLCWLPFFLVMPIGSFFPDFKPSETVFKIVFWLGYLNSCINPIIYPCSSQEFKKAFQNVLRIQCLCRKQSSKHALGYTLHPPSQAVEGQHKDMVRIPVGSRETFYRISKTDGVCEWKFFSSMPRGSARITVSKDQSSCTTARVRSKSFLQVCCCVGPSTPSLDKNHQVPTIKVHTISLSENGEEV

With `O=C1CCCCCN1Cc1cc(CN2CCN(c3ccccc3Oc3ccccc3)CC2)on1` the Ki [1] was over 5000 nM, the Ki [2] was 285 nM and the Ki ratio [3] was over 58. The Ki ratio [4] was 3.3 and the Ki [5] was 86 nM.
In the case of `CC(C)Oc1ccccc1N1CCN(Cc2nc(CN3CCCC3=O)co2)CC1`, the Ki [1] is reported as over 5000 nM, the Ki [2] is reported as over 5000 nM and the Ki ratio [3] is reported as over 3.8. It also gave a Ki ratio [4] of over 3.8 and a Ki [5] of 1300 nM.
Compound `CC(C)Oc1ccccc1N1CCN(Cc2nc(CN3CCCCCC3=O)co2)CC1` has a Ki [1] of over 5000 nM, a Ki [2] of over 5000 nM and a Ki ratio [3] of over 1.4. For the same compound, the Ki ratio [4] was over 1.4 and the Ki [5] was 3470 nM.
Work on `O=C1CCCN1Cc1cc(CN2CCN(c3ccccc3Oc3ccccc3)CC2)on1` yielded a Ki [1] of over 5000 nM, a Ki [2] of 34.5 nM and a Ki ratio [3] of over 170. For the same compound, the Ki ratio [4] was 1.2 and the Ki [5] was 28 nM.
In the case of `CC(C)Oc1ccccc1N1CCN(Cc2nc(CN3C(=O)c4ccccc4C3=O)co2)CC1`, the Ki [1] is reported as over 5000 nM, the Ki [2] is reported as 1110 nM and the Ki ratio [3] is reported as over 16.8. It also gave a Ki ratio [4] of 3.7 and a Ki [5] of 297 nM.
Compound `CC(C)Oc1ccccc1N1CCN(Cc2cc(CN3CCCCC3=O)no2)CC1` has a Ki [1] of over 5000 nM, a Ki [2] of 1440 nM and a Ki ratio [3] of over 595. The Ki ratio [4] was 174 and the Ki [5] was 8.4 nM.
In the case of `CC(C)Oc1ccccc1N1CCN(Cc2nc(CN3CCCCC3=O)co2)CC1`, the Ki [1] is reported as over 5000 nM, the Ki [2] is reported as over 5000 nM and the Ki ratio [3] is reported as over 2.2. The Ki ratio [4] was over 2.2 and the Ki [5] was 2320 nM.
`CC(C)Oc1ccccc1N1CCN(Cc2cc(CN3CCCC3=O)no2)CC1` gave a Ki [1] of 2990 nM, a Ki [2] of 65.5 nM and a Ki ratio [3] of 2720. The Ki ratio [4] was 60 and the Ki [5] was 1.1 nM.
For `CC(C)Oc1ccccc1N1CCN(Cc2nc(CN3C(=O)CC4(CCCC4)CC3=O)co2)CC1`, the Ki [1] was over 5000 nM, the Ki [2] was 4140 nM and the Ki ratio [3] was over 61. The Ki ratio [4] was 50 and the Ki [5] was 82 nM.
With `CC(C)Oc1ccccc1N1CCN(Cc2nc(CN3CCCCC3=O)cs2)CC1` the Ki [1] was 1740 nM, the Ki [2] was 39.5 nM and the Ki ratio [3] was 1450. The Ki ratio [4] was 33 and the Ki [5] was 1.2 nM.
`O=C1CCCCN1Cc1cc(CN2CCN(c3ccccc3Oc3ccccc3)CC2)on1` showed a Ki [1] of 2200 nM, a Ki [2] of 170 nM and a Ki ratio [3] of 147. The Ki ratio [4] was 11.3 and the Ki [5] was 15 nM.
For `OCc1cc(CN2CCN(c3ccccc3Oc3ccccc3)CC2)on1`, the Ki [1] was 3720 nM, the Ki [2] was 3060 nM and the Ki ratio [3] was 2.5. It also gave a Ki ratio [4] of 2 and a Ki [5] of 1500 nM.
`CC(C)Oc1ccccc1N1CCN(Cc2nc(CN3CCCC3=O)cs2)CC1` showed a Ki [1] of 4250 nM, a Ki [2] of 105 nM and a Ki ratio [3] of 4520. For the same compound, the Ki ratio [4] was 112 and the Ki [5] was 0.9 nM.
